HDAC3 inhib – inhibitors of human histone deacetylase 3 | recombinant HDAC3, fluorogenic peptide/trypsin coupled, fluorescence | inhibition, % at 8.3 µM | hit rate 0.15% among 320,000 | AID 2718; in the data active = inhibition above about 26%, passing the limit was not always enough
M18AAP inhibitor – blocks P. falciparum M18 aspartyl aminopeptidase. recombinant PfM18AAP, H-Glu-NHMec fluorogenic cleavage. inhibition, % at 7.35 µM. hit rate 1.2% among 290,000;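 active = inhibition above the campaign mean inhibition over all tested compounds plus 3 SD, cut at about 28% in these data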;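 note: 0% = plate median of test compound wells and 100% = 2 mM ZnCl2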
GAA850 FXN act – increases GAA850 frataxin promoter reporter activity; HEK293 lucGAA850 FXN promoter luciferase reporter, 24 h; percent of 10 µM SAHA response; activation, % at 6 µM; hit rate 0.56% among 360,000; AID 540364;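 active = activation above the average of all compounds screened plus 3 SD, cutoff fixed separately per campaign, cut at about 7.5% in these data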;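 note: 0% = DMSO wells and 100% = 10 µM SAHA wells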
CTSL1 counter – counter-screen for PFM18AAP inhibitors: inhibitors of F. hepatica cathepsin L1; recombinant F. hepatica cathepsin L1, Z-Leu-Arg-MCA fluorescence; inhibition, % at 5.96 µM; hit rate 0.49% among 300,000; AID 1906;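 active = inhibition above the mean of all tested compounds plus 3 SD, set per screening campaign, cut at about 17% in these data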;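 note: 0% = plate median of test compound wells and 100% = 1 µM Z-Phe-Ala-diazomethylketone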
AHR activator – activators of human aryl hydrocarbon receptor; AHR-responsive luciferase reporter cells, luminescence; activation, % at 5 µM; hit rate 2.5% among 320,000; AID 2796; in the data active = activation above about 47%;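 note: 0% = vehicle wells and 100% = reference agonist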
SENP1 FRET inh – SENP1 (human) catalytic domain inhibition; inhibition, % at 10 µM; recombinant SENP1 catalytic domain, CyPet-SUMO1-YPet FRET cleavage; Q9P0U3; hit rate 0.21% among 360,000;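 active = inhibition at least 30% at 10 µM, raw YFP signal under a set limit, fluorescence ratio 0.5 to 1.5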;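 note: 0% = enzyme with DMSO and 100% = no enzyme wells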
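system = hSENP1 catalytic domain, recombinant | reagent = SFCypet-SUMO1-SFYpet substrate at 25 nM | doses = one dose per compound, 10 µM, 0.5% DMSO | incubation = enzyme reaction for 50 min at room temperature, dark | measured by = FRET, CFP and YFP emission | controls = no-enzyme low, enzyme-DMSO high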
AHR act cf – human AHR activation, confirmation. activation, % at 9 µM. hit rate 87% among 2,300. shares compounds with AHR activator. AID 2845. human cells, AHR-responsive luciferase reporter, luminescence; in the data active = activation above about 49%;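 note: HepG2 hepatoma cells carrying a DRE-driven firefly luciferase reporter; 0% = vehicle wells and 100% = reference agonist wells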
PXR act counter – activates human PXR in AHR activator counter-screen | shares compounds with AHR activator | cell-based PXR reporter, luciferase luminescence | activation, % at 11.6 µM | hit rate 88% among 2,300; in the data active = activation above about 11%;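 note: human hepatoma DPX-2 cells expressing full-length human PXR; 0% = DMSO and 100% = reference agonist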
Numbers without * were called inactive; / = not tested or not shown. An excerpt weighted towards active compounds, which were near 4.2% of everything screened.

SMILES	HDAC3 inhib	M18AAP inhibitor	GAA850 FXN act	CTSL1 counter	AHR activator	SENP1 FRET inh	AHR act cf	PXR act counter
C=C(C)COc1ccc(-c2[nH]ncc2Oc2ccccc2OC)c(O)c1	-4.5	2.8	2.7	2.2	98.0*	1.9	55.5*	65.9*
O=C(Cn1cncn1)NCc1ccccc1Br	1.0	1.1	1.5	-0.3	0.7	1.0	/	/
O=C(O)c1ccc(N/N=C/C2=Cc3ccccc3OC2)cc1	9.1	5.9	5.8	2.7	121.6*	-81.0	83.0*	18.3*
COc1ccc(C(c2nnnn2-c2c(C)cccc2C)N2CCN(C/C=C/c3ccccc3)CC2)cc1 (centres undefined)	/	/	/	/	/	1.1	/	/
CC(=O)c1c(N2CCOCC2)[nH]c(-c2ccccc2)nc1=S	2.7	-4.0	4.3	4.0	135.6*	-2.9	121.6*	75.0*
COc1ccc(S(=O)(=O)Nc2ccccc2Cl)cc1NC(C)=O	0.4	-2.6	-0.2	-2.1	-1.0	0.4	/	/
CCOc1ccc(-c2c(C(=O)N/N=C(\C)c3cccnc3)nnn2-c2nonc2N)cc1	-4.7	1.3	3.5	-2.5	91.3*	2.0	93.7*	33.4*
O=C(NCCN1C(=O)C2C3C=CC(C3)C2C1=O)N1CCCCC1 (centres undefined)	-1.4	-9.5	1.8	1.4	91.9*	2.7	5.7	21.1*
Cn1ncc(Cl)c1C(=O)Nc1cccc(Cl)c1	5.3	2.8	0.0	-2.3	84.0*	4.2	105.5*	23.4*
CCOC(=O)[C@]12CCC=C1N(Cc1ccc3c(c1)OCO3)C(=O)[C@H](CC(=O)NCCCN1CCCC1=O)C2	/	/	/	/	/	0.2	/	/
O=C(/C=C/c1c[nH]c2ccccc12)c1ccccc1	4.6	3.4	5.5	-1.9	92.9*	-26.0	105.4*	28.2*
COc1ccc2c(c1)cc(C(=O)N[C@@H](Cc1ccccc1)C(=O)O)n2C	-25.3	0.0	1.5	-4.5	6.3	0.6	/	/
Cc1nc2sccn2c(=O)c1S(=O)(=O)N1CCN(c2ccccc2F)CC1	/	/	-0.7	/	/	-0.2	/	/
C/C(=N\NC(=O)c1cccc(N/N=C(\C)c2ccco2)c1)c1ccco1	/	10.2	3.6	/	/	2.1	/	/
O=C(c1cccc(S(=O)(=O)N2CCc3ccccc32)c1)N1CCN(c2ccccn2)CC1	0.4	-2.3	-7.0	-1.4	79.8*	3.1	93.1*	199.9*
CC(=O)N1CSCC1C(=O)NNS(=O)(=O)c1cccc(C(F)(F)F)c1 (centres undefined)	8.3	-8.0	-0.2	-3.8	0.3	1.5	/	/
O=C(Nc1ccc(OC(F)(F)F)cc1)c1ccc2nccnc2c1	5.8	-3.0	3.0	-6.7	85.8*	-24.7	80.7*	14.7*
Cc1cc(=O)[nH]c(N/N=C/c2ccc(Br)s2)n1	-1.8	-4.3	0.6	2.3	81.2*	-3.0	65.8*	/
COc1nc(Nc2cccc([N+](=O)[O-])c2)nc(OC)n1	0.5	-4.5	2.1	2.2	3.5	-1.6	/	/
Cn1c(SCC(=O)NCCc2ccccc2)ncc(C(=O)Nc2ccccc2)c1=O	-6.8	/	0.9	2.6	18.4	2.8	/	/
CC1(C)Cc2cccc(OCC(=O)OCC(=O)NCc3ccccc3)c2O1	-1.4	-10.3	3.1	-0.3	-1.7	3.4	/	/
CCCn1c(-c2cccs2)nc2nc3ccccc3nc21	-248.4	-2.9	-0.5	5.0	100.3*	-75.3	147.3*	37.0*
C=CCn1c(NC(=O)c2ccc(C)cc2)nc2ccccc21	1.5	-2.9	3.5	3.4	98.6*	-0.6	93.0*	29.1*
C/C(=N\Nc1ccc([N+](=O)[O-])cc1)c1cc2ccccc2o1	-7.1	-3.8	2.6	-0.2	80.8*	-35.3	127.5*	14.8*
CC(C)n1cnc2c(Nc3ccc(F)c(Cl)c3)nc(NCCO)nc21	-2.0	-2.5	5.2	1.4	92.5*	-4.7	69.0*	135.0*
SMILES	HDAC3 inhib	M18AAP inhibitor	GAA850 FXN act	CTSL1 counter	AHR activator	SENP1 FRET inh	AHR act cf	PXR act counter
O=C(N/N=C/c1ccc(-n2ccnc2)cc1)c1cccs1	-7.8	2.6	4.1	1.1	96.9*	1.4	64.7*	22.8*
CCC(C)[C@H](NC(=O)[C@@H]1CSC2c3ccccc3C(=O)N21)C(=O)NC1CCCC1 (some centres undefined)	2.9	-0.8	0.1	12.3	3.1	1.5	/	/
CCCCCC(=O)Nc1nc(C)c(-c2csc(Nc3cc(OC)ccc3OC)n2)s1	13.6	2.1	-2.5	1.4	84.3*	-32.1	82.0*	72.6*
Cn1c(=NC(=O)C2=NNC(=O)CC2)sc2ccccc21	6.0	-13.4	-0.1	2.5	2.0	-0.4	/	/
Nc1cccnc1Sc1ccc([N+](=O)[O-])cn1	/	25.2	1.8	/	/	9.7	/	/
Clc1cccc(-c2nc(NCCN3CCOCC3)c3ccccc3n2)c1	13.4	-1.9	2.6	-3.0	11.4	2.5	/	/
Cc1ccc(/C=N\Nc2nc3ccc(Cl)cc3[nH]2)o1	2.6	13.1	2.2	4.4	165.0*	-11.3	116.7*	22.3*
C[C@H](CO)N1C[C@H](C)[C@@H](CN(C)C(=O)CCCN(C)C)OCc2cn(nn2)CCCC1=O	/	/	1.3	/	/	2.5	/	/
Cc1c(C(=O)N2CCN(C)CC2)oc2c1C(=O)CC(C)(C)C2	-5.5	2.7	0.3	-1.9	3.0	-0.4	/	/
CCOc1ccccc1Oc1cn[nH]c1-c1ccc(OCC(=O)NN)cc1O	-3.9	17.4	1.2	-3.5	106.8*	0.8	67.8*	14.9*
O=C(c1cccs1)N1CCc2ccccc21	1.8	6.7	0.8	-1.8	6.0	-1.2	/	/
CCn1cc(Br)c(C(=O)Nc2ccc(OC)cc2)n1	-0.5	0.4	0.7	-2.8	24.5	2.5	/	/
Cc1ccc(OCCOc2ccc(Br)cc2/C=N\NC(N)=O)cc1	1.1	-19.7	2.5	2.0	92.5*	-0.1	27.0	5.9
Cn1ncc([N+](=O)[O-])c1C(=O)Nc1cccc(Cl)c1	-10.6	-6.0	-0.2	1.0	99.2*	1.7	107.3*	20.6*
Fc1ccccc1-c1nc(-c2ccccc2)no1	-0.3	-0.9	2.7	5.8	92.7*	0.0	125.9*	12.8*
CSc1cccc(NC(=O)c2c(Cl)cnn2C)c1	11.3	0.6	2.9	6.4	8.5	0.9	/	/
COc1ccc(CN2CC[C@H]3C=CCc4cccc(c43)C2)cc1	1.9	/	-1.0	/	82.5*	-24.3	9.5	26.1*
COc1cccc(/C=N/Nc2c(Cl)cncc2Cl)c1O	1.7	-3.0	6.0	4.0	22.6	3.7	/	/
Cn1ncc([N+](=O)[O-])c1C(=O)NCc1ccccc1	10.6	-11.1	1.9	-2.9	1.2	0.8	/	/

Screening data from PubChem BioAssay.
